Experimental findings from ChEMBL document CHEMBL4330096, “Discovery of potent and selective 5-azaindazole inhibitors of leucine-rich repeat kinase 2 (LRRK2) - Part 1” (Bioorg Med Chem Lett, 2019) are described below.

The target in series [1] is Leucine-rich repeat serine/threonine-protein kinase 2 (Homo sapiens, UniProt Q5S007, G2019S). Briefly: Inhibition of recombinant human GST-tagged LRRK2 G2019S mutant catalytic domain (970 to 2527 residues) expressed in baculovirus expression system by radiometric assay.
Sequence of Leucine-rich repeat serine/threonine-protein kinase 2 (Q5S007 whole entry G2019S, the tested form may be a part): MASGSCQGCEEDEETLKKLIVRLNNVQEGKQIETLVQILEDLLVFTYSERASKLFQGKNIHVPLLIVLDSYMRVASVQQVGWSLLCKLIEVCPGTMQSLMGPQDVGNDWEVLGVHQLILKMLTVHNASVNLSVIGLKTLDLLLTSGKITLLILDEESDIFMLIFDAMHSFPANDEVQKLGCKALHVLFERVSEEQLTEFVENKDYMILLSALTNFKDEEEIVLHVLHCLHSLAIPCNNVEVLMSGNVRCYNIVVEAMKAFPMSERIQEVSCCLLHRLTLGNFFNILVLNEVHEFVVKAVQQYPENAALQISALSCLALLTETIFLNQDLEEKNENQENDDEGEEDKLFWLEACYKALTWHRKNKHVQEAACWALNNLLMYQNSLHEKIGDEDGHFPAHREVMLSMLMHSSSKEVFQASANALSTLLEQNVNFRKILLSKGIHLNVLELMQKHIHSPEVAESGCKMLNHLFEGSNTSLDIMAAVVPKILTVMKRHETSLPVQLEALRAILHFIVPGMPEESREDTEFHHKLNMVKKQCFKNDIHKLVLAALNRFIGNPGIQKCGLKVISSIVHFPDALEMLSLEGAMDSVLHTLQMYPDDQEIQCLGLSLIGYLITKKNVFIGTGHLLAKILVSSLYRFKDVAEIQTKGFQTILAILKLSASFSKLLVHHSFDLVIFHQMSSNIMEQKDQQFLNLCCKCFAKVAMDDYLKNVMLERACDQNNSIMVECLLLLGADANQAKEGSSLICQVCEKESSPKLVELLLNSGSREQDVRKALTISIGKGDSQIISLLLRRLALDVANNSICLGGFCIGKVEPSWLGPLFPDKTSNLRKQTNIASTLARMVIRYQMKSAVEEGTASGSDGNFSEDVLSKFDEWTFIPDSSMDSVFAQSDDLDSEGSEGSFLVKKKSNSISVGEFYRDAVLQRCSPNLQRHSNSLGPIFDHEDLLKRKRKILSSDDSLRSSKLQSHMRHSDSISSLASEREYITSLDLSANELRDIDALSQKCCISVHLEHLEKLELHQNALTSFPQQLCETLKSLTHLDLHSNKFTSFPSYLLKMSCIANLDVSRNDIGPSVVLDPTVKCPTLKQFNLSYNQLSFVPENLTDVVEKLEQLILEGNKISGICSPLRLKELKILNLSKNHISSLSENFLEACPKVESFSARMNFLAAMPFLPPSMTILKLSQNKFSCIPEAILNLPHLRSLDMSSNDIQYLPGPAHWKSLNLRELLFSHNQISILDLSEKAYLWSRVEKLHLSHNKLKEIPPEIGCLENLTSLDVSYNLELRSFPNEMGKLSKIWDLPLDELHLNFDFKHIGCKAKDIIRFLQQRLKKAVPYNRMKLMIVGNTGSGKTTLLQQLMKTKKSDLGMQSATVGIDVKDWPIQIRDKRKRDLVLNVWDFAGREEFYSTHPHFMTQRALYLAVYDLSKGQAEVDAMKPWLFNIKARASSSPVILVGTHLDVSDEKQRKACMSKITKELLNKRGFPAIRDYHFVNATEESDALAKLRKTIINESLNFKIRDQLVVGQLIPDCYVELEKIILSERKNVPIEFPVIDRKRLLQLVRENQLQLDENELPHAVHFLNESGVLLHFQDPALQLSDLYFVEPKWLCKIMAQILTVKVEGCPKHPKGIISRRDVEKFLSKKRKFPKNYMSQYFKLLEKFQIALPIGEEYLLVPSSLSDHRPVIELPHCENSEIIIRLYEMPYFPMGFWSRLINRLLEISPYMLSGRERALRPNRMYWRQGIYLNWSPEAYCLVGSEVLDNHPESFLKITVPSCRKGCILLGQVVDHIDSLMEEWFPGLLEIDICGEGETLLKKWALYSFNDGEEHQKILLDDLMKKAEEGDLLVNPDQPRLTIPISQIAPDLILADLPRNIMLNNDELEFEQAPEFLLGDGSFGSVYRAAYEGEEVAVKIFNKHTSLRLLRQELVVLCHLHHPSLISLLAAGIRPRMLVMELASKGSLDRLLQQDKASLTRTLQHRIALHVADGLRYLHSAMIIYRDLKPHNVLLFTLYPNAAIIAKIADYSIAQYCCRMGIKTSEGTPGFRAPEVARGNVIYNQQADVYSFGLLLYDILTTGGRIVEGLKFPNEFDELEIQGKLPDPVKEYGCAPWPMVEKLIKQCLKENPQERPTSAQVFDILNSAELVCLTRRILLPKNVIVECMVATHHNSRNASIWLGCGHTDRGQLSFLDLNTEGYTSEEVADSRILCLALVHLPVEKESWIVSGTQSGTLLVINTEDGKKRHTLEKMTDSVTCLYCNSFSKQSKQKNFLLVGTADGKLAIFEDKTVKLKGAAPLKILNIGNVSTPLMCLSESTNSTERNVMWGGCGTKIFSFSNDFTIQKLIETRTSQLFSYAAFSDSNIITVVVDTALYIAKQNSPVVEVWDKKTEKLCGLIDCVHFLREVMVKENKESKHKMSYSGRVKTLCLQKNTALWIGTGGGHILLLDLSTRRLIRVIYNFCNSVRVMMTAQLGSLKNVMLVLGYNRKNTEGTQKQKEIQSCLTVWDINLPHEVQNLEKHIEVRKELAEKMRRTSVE
Series [2] is described as follows: Lipophilicity, log D of the compound at pH 7.4. The class given is physicochemical. Conditions: buffer.
A short description of series [3]: Stability in mouse liver microsomes assessed as compound turnover rate measured after 30 mins. The class given is ADME, Microsome. The following applies: read-out: Drug metabolism. In short, it runs like this:
(§1)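 In vitro incubation of compound with liver microsomes: human (HLM) for 40 min, mouse (MLM) for 30 min. Reported as % turnover of parent compound.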
(Microsomes from liver hold many membrane-bound enzymes, among them those of drug oxidation.)

A short description of series [4]: Stability in human liver microsomes assessed as compound turnover rate measured after 40 mins. The class given is ADME, Microsome. The following applies: read-out: Drug metabolism. In a few lines:
as §1

A short description of series [5]: Ratio of drug level in mouse brain to plasma. The following applies: read-out: BPR. In a few lines: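 Mice; ratio based on total (not unbound) compound concentrations in brain versus plasma.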

SMILES strings stand for the structures.

Turning to `Cc1n[nH]c2ccnc(NC(C)C)c12`, the IC50 (as a rule, the point on the concentration scale where inhibition reaches its midpoint) in series [1] was 880 nM.

As to `Cc1n[nH]c2ccnc(N3CCOCC3)c12`, the IC50 in series [1] amounted to 3000 nM.

As for `Cc1n[nH]c2ccnc(Nc3cnn(C)c3)c12`, the IC50 in series [1] turned out to be 830 nM.

On to `CC(C)n1cc(-c2n[nH]c3ccnc(OC4CCCCC4)c23)cn1`, for which the half-inhibitory concentration (IC50) in series [1] is 2 nM. Moreover, in series [2], the logD (as a rule, the decadic logarithm of the distribution of all forms, ionised or not, between an organic phase and buffer at a given pH) amounted to 3.7. In addition, the metabolised at 0.5 h in series [3] was determined as 66%. Also, in series [4], the metabolised at 40 min was 36%.

For `c1cc2[nH]nc(-c3cnn(C4CCCC4)c3)c2c(OC2CCOCC2)n1`, the IC50 in series [1] was 4 nM.

On to `Cc1n[nH]c2ccnc(OC3CCC3)c12`, for which the IC50 in series [1] came out at 170 nM. Further, the metabolised at 0.5 h in series [3] was 41%. In addition, the metabolised at 40 min in series [4] was 22%.

In the case of `c1cc2[nH]nc(-c3cnn(C4CCCC4)c3)c2c(NC2CCOCC2)n1`, in series [1], the IC50 is 170 nM.

`CC(C)Cn1cc(-c2n[nH]c3ccnc(NC4CCOCC4)c23)cn1`: in series [1], the IC50 is 410 nM.

Consider `Cc1n[nH]c2ccnc(Nc3cccnc3)c12`, for which the half-maximal inhibitory concentration (IC50) in series [1] is greater than 10000 nM.

As for `Cc1nn(C)c2ccnc(NC3CCCCC3)c12`, the IC50 in series [1] was greater than 10000 nM.

As for `Cc1ccc(Nc2nccc3[nH]nc(C)c23)cc1`, in series [1], the IC50 worked out at 97 nM. The metabolised at 0.5 h in series [3] was determined as 28%. Further, in series [4], the metabolised at 40 min was 13%.

On to `CC(C)n1cc(-c2n[nH]c3ccnc(NC4CCCCC4)c23)cn1`, for which, in series [1], the half-inhibitory concentration (IC50) amounted to 110 nM. In addition, the logD in series [2] is 3.2. Moreover, the metabolised at 0.5 h in series [3] stood at 43%. Further, the metabolised at 40 min in series [4] stood at 23%.

Turning to `Cc1n[nH]c2ccnc(OC(C)C)c12`, the concentration for half-maximal inhibition (IC50) in series [1] was 68 nM. The metabolised at 0.5 h in series [3] turned out to be 24%. The metabolised at 40 min in series [4] worked out at 2%.

Turning to `Cc1n[nH]c2ccnc(NCc3ccc(Cl)cc3)c12`, the half-maximal inhibitory concentration (IC50) in series [1] came to 4900 nM.

On to `c1cc(-c2n[nH]c3ccnc(NC4CCOCC4)c23)cc(N2CCOCC2)n1`, for which the metabolised at 0.5 h in series [3] came to 11%. Also, the metabolised at 40 min in series [4] amounted to 17%.

As for `Cc1c[nH]c2ccnc(NC3CCCCC3)c12`, the IC50 in series [1] is greater than 10000 nM.

Regarding `Cc1n[nH]c2ccnc(OC3CCCC3)c12`, in series [1], the IC50 is 86 nM. Besides, in series [3], the metabolised at 0.5 h turned out to be 42%. Further, in series [4], the metabolised at 40 min stood at 31%.

With `Cc1n[nH]c2ccnc(Nc3ccc(Cl)cc3)c12`, in series [1], the IC50 is 390 nM.

Consider `Cc1n[nH]c2cncc(NC3CCCCC3)c12`, for which the IC50 in series [1] came to 770 nM.

On to `CC[C@H](C)Nc1nccc2[nH]nc(C)c12`, for which, in series [1], the IC50 was 300 nM. For the same compound, in series [3], the metabolised at 0.5 h was determined as 9%. Further, the metabolised at 40 min in series [4] worked out at 6%.

With `Cc1n[nH]c2ccnc(NC3CC3)c12`, in series [1], the half-inhibitory concentration (IC50) was 4700 nM.

As for `Cc1n[nH]c2ccnc(N(C)C3CCCCC3)c12`, in series [1], the IC50 turned out to be 1600 nM.

With `Cc1n[nH]c2ccnc(NCC3CC3)c12`, in series [1], the IC50 came out at 2400 nM.

On to `Cn1cc(-c2n[nH]c3ccnc(NC4CCCCC4)c23)cn1`, for which the IC50 in series [1] was 130 nM. In series [2], the logD amounted to 2.7. Further, in series [3], the metabolised at 0.5 h is 19%. In addition, the metabolised at 40 min in series [4] is 21%.

Consider `Cc1n[nH]c2ccnc(NC3CCCC3)c12`, for which the half-inhibitory concentration (IC50) in series [1] stood at 410 nM. For the same compound, the metabolised at 0.5 h in series [3] was 10%. The metabolised at 40 min in series [4] was 2%.

Consider `CCOc1nccc2[nH]nc(C)c12`, for which, in series [1], the IC50 is 440 nM.

Regarding `Cc1n[nH]c2ccnc(O[C@@H]3CCOC3)c12`, the half-maximal inhibitory concentration (IC50) in series [1] was 250 nM. For the same compound, the metabolised at 0.5 h in series [3] amounted to 13%. For the same compound, the metabolised at 40 min in series [4] was found to be 0%.

Regarding `Cc1n[nH]c2ccnc(OC3CCN(C)CC3)c12`, in series [1], the half-maximal inhibitory concentration (IC50) was 1900 nM.

`Cc1n[nH]c2ccnc(NC3CCC3)c12`: in series [1], the IC50 turned out to be 530 nM.

With `Cc1n[nH]c2ccnc(NC3CCOCC3)c12`, the IC50 in series [1] is 190 nM. The same compound returned a logD in series [2] of 1.2. Moreover, the metabolised at 0.5 h in series [3] came out at 4%. In series [5], the Kp is 1.6. Moreover, the metabolised at 40 min in series [4] turned out to be 0%.

Turning to `CC(C)Cn1cc(-c2n[nH]c3ccnc(OC4CCOCC4)c23)cn1`, the IC50 in series [1] was found to be 15 nM.

Regarding `Cc1noc2ccnc(NC3CCCCC3)c12`, in series [1], the IC50 was greater than 10000 nM.
